Key:
[1] = Cytotoxicity against human EKVX cells at 10^-4 M after 48 hrs by SRB assay; assay type: functional; conditions: read-out: GI
Summary of the method: (§1)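 Run by NCI on its 60-line human tumor cell panel, after a three-cell-line prescreen. Cells were exposed to drug for 48 h over a 5-log range: 100, 10, 1, 0.1 and 0.01 micromolar. Growth was estimated by sulforhodamine B (SRB) protein staining. Percent growth inhibition (I%) was recorded at each concentration relative to untreated control cells.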

[2] = system: HOP-62; assay: Cytotoxicity against human HOP62 cells at 10^-4 M after 48 hrs by SRB assay; assay type: functional; conditions: HOP-62, 48 h, read-out: GI; summary of the method: as §1
[3] = Cytotoxicity against human OVCAR4 cells at 10^-4 M after 48 hrs by SRB assay; assay type: functional; conditions: OVCAR-4, 48 h, read-out: GI
Summary of the method: (§2)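 Second-stage screen in the 60-cell-line human tumor panel at NCI, over a 5-log range (100, 10, 1, 0.1, 0.01 micromolar). Cells were exposed to drug for 48 h and growth was estimated with a sulforhodamine B protein stain. The value is percent growth inhibition at each concentration.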

[4] = system: CAKI-1; assay: Cytotoxicity against human Caki1 cells at 10^-4 M after 48 hrs by SRB assay; assay type: functional; conditions: CAKI-1, 48 h, read-out: GI; summary of the method: as §1
[5] = system: SNB-75; assay: Cytotoxicity against human SNB75 cells at 10^-4 M after 48 hrs by SRB assay; assay type: functional; conditions: SNB-75, 48 h, read-out: GI; summary of the method: as §2
[6] = system: NCI-H460; assay: Cytotoxicity against human NCI-H460 cells at 10^-4 M after 48 hrs by SRB assay; assay type: functional; conditions: NCI-H460, 48 h, read-out: GI
Summary of the method: (§3)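 Run in the NCI 60-cell-line screen after a three-line prescreen. Cells got a 48 h drug exposure; viability/growth was estimated with the sulforhodamine B protein assay. Growth inhibition (I%) was recorded at 100, 10, 1, 0.1 and 0.01 micromolar. Percent growth is relative to untreated control cells, and negative values indicate cell kill.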

[7] = system: NCI-H322M; assay: Cytotoxicity against human NCI-H322M cells at 10^-4 M after 48 hrs by SRB assay; assay type: functional; conditions: read-out: GI; summary of the method: as §3
[8] = system: A498; assay: Cytotoxicity against human A498 cells at 10^-4 M after 48 hrs by SRB assay; assay type: functional; conditions: A498, 48 h, read-out: GI; summary of the method: as §1
[9] = system: NCI-H522; assay: Cytotoxicity against human NCI-H522 cells at 10^-4 M after 48 hrs by SRB assay; assay type: functional; conditions: NCI-H522, 48 h, read-out: GI; summary of the method: as §3
[10] = system: HOP-92; assay: Cytotoxicity against human HOP92 cells at 10^-4 M after 48 hrs by SRB assay; assay type: functional; conditions: HOP-92, 48 h, read-out: GI; summary of the method: as §1
[11] = system: HCC 2998; assay: Cytotoxicity against human HCC2998 cells at 10^-4 M after 48 hrs by SRB assay; assay type: functional; conditions: HCC 2998, 48 h, read-out: GI; summary of the method: as §1
[12] = system: A549; assay: Cytotoxicity against human A549 cells at 10^-4 M after 48 hrs by SRB assay; assay type: functional; conditions: A549, 48 h, read-out: GI; summary of the method: as §1
[13] = system: BT-549; assay: Cytotoxicity against human BT549 cells at 10^-4 M after 48 hrs by SRB assay; assay type: functional; conditions: BT-549, 48 h, read-out: GI; summary of the method: as §1
[14] = system: NCI/ADR-RES; assay: Cytotoxicity against human NCI/ADR-RES cells at 10^-4 M after 48 hrs by SRB assay; assay type: functional; conditions: read-out: GI; summary of the method: as §3
[15] = system: IGROV-1; assay: Cytotoxicity against human IGROV1 cells at 10^-4 M after 48 hrs by SRB assay; assay type: functional; conditions: IGROV-1, 48 h, read-out: GI; summary of the method: as §1
[16] = system: KM12; assay: Cytotoxicity against human KM12 cells at 10^-4 M after 48 hrs by SRB assay; assay type: functional; conditions: KM12, 48 h, read-out: GI; summary of the method: as §3
[17] = system: HCT-15; assay: Cytotoxicity against human HCT15 cells at 10^-4 M after 48 hrs by SRB assay; assay type: functional; conditions: HCT-15, 48 h, read-out: GI; summary of the method: as §1
[18] = Cytotoxicity against human Hs578T cells at 10^-4 M after 48 hrs by SRB assay; assay type: functional; conditions: Hs-578T, read-out: GI; summary of the method: as §1
[19] = system: SW-620; assay: Cytotoxicity against human SW620 cells at 10^-4 M after 48 hrs by SRB assay; assay type: functional; conditions: SW-620, 48 h, read-out: GI; summary of the method: as §2
[20] = system: ACHN; assay: Cytotoxicity against human ACHN cells at 10^-4 M after 48 hrs by SRB assay; assay type: functional; conditions: read-out: GI; summary of the method: as §1
[21] = system: T47D; assay: Cytotoxicity against human T47D cells at 10^-4 M after 48 hrs by SRB assay; assay type: functional; conditions: read-out: GI; summary of the method: as §2
[22] = system: SF-268; assay: Cytotoxicity against human SF268 cells assessed as cell growth at 10^-4 M after 48 hrs by alamar blue assay relative to untreated control; assay type: functional; conditions: SF-268, 48 h, read-out: Activity
Summary of the method: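 Three-cell-line prescreen at NCI. Each line was seeded and pre-incubated, then given a single concentration (10^-4 or 10^-5 M) and incubated for 48 h. The end-point was alamar blue. The value is percent growth of treated cells versus untreated control cells, with negative numbers indicating cell kill.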

[23] = system: HCT-116; assay: Cytotoxicity against human HCT116 cells at 10^-4 M after 48 hrs by SRB assay; assay type: functional; conditions: HCT-116, 48 h, read-out: GI; summary of the method: as §1
[24] = system: MDA-MB-231; assay: Cytotoxicity against human MDA-MB-231 cells at 10^-4 M after 48 hrs by SRB assay; assay type: functional; conditions: MDA-MB-231, 48 h, read-out: GI; summary of the method: as §3
[25] = system: NCI-H460; assay: Cytotoxicity against human NCI-H460 cells assessed as cell growth at 10^-4 M after 48 hrs by alamar blue assay relative to untreated control; assay type: functional; conditions: NCI-H460, 48 h, read-out: Activity
Summary of the method: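 Three-cell-line prescreen. Each line was inoculated and preincubated on a microtiter plate, then the agent was added at a single concentration (10^-4 or 10^-5 M) and incubated 48 h. Endpoint was measured with alamar blue, and growth is reported as a percentage of untreated control cells.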

[26] = system: DU-145; assay: Cytotoxicity against human DU145 cells at 10^-4 M after 48 hrs by SRB assay; assay type: functional; conditions: DU-145, 48 h, read-out: GI; summary of the method: as §1
[27] = system: SF-268; assay: Cytotoxicity against human SF268 cells at 10^-4 M after 48 hrs by SRB assay; assay type: functional; conditions: SF-268, 48 h, read-out: GI; summary of the method: as §2
[28] = system: U-251; assay: Cytotoxicity against human U251 cells at 10^-4 M after 48 hrs by SRB assay; assay type: functional; conditions: U-251, 48 h, read-out: GI; summary of the method: as §2
[29] = system: CCRF-CEM; assay: Cytotoxicity against human CCRF-CEM cells at 10^-4 M after 48 hrs by SRB assay; assay type: functional; conditions: read-out: GI; summary of the method: as §1
[30] = target: Thymidylate synthase (Homo sapiens, UniProt P04818); assay: Competitive inhibition of human thymidylate synthase by spectrophotometry
[31] = system: HL-60(TB); assay: Cytotoxicity against human HL-60(TB) cells at 10^-4 M after 48 hrs by SRB assay; assay type: functional; conditions: HL-60, 48 h, read-out: GI
Summary of the method: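 NCI 60-human-tumour-cell-line screen run over a 5-log dose range (100, 10, 1, 0.1 and 0.01 µM). Cells were exposed to drug for 48 h. Growth was estimated by sulforhodamine B protein staining. Values are percent growth inhibition at each concentration, relative to untreated control cells.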

[32] = system: M14; assay: Cytotoxicity against human M14 cells at 10^-6 M after 48 hrs by SRB assay; assay type: functional; conditions: M14, 48 h, read-out: GI; summary of the method: as §3

Thymidylate synthase, sequence (P04818 whole entry): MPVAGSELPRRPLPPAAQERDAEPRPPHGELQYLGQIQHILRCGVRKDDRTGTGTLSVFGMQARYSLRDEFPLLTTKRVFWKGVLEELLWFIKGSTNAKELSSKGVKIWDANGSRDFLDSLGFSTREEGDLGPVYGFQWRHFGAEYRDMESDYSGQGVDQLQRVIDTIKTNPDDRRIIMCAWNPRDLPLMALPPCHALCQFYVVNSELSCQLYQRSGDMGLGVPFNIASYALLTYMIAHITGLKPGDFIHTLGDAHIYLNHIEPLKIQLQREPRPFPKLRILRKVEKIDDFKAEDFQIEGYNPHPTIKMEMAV

Structure (SMILES) | inhibition of growth at 100 µM [1] [%] | inhibition of growth at 100 µM [3] [%] | inhibition of growth at 100 µM [5] [%] | inhibition of growth at 100 µM [6] [%] | inhibition of growth at 100 µM [8] [%] | inhibition of growth at 100 µM [9] [%] | inhibition of growth at 100 µM [10] [%] | inhibition of growth at 100 µM [12] [%] | inhibition of growth at 100 µM [13] [%] | inhibition of growth at 100 µM [14] [%] | inhibition of growth at 100 µM [15] [%] | inhibition of growth at 100 µM [17] [%] | inhibition of growth at 100 µM [18] [%] | inhibition of growth at 100 µM [19] [%] | inhibition of growth at 100 µM [20] [%] | inhibition of growth at 100 µM [21] [%] | growth at 100 µM [22] [%] | inhibition of growth at 100 µM [23] [%] | inhibition of growth at 100 µM [24] [%] | growth at 100 µM [25] [%] | also measured
C#CCN(Cc1nc2cc(C(F)(F)F)ccc2nc1-c1ccccc1)c1ccc(OC(F)(F)F)cc1 | 89 | < 40 | < 40 | 78 | 87 | 125 | 109 | 60 | 86 | < 40 | 81 | 47 | < 40 | 75 | 65 | 70 | 21 | 99 | 81 | 7 | inhibition of growth at 100 µM [2]: 48%; inhibition of growth at 100 µM [4]: 69%; inhibition of growth at 100 µM [7]: 79%; inhibition of growth at 100 µM [11]: 104%; inhibition of growth at 100 µM [16]: 112%; inhibition of growth at 100 µM [26]: 75%; inhibition of growth at 100 µM [27]: 63%; inhibition of growth at 100 µM [28]: 70%
C#CCN(Cc1nc2cc(C(F)(F)F)ccc2nc1-c1ccccc1)c1ccc(F)c(F)c1 | 123 | < 40 | < 40 | 90 | 78 | 85 | 63 | 107 | 67 | 67 | 58 | 82 | 70 | 82 | 56 | 61 | 95 | 77 | 90 | 18 | inhibition of growth at 100 µM [2]: < 40%; inhibition of growth at 100 µM [29]: 98%; inhibition of growth at 100 µM [11]: 102%; Ki [30]: 3560 nM; inhibition of growth at 100 µM [26]: 78%; inhibition of growth at 100 µM [27]: 91%; inhibition of growth at 100 µM [31]: 79%; inhibition of growth at 100 µM [28]: 59%
C#CCN(Cc1nc2cc(C(F)(F)F)ccc2nc1-c1ccccc1)c1ccc(C)cc1 | 56 | 200 | 180 | 96 | 157 | 134 | 93 | 84 | 104 | 195 | 79 | 181 | 113 | 79 | 193 | 172 | 89 | 189 | 163 | 17 | inhibition of growth at 100 µM [2]: 199%; inhibition of growth at 100 µM [29]: < 40%; inhibition of growth at 100 µM [4]: 147%; inhibition of growth at 100 µM [7]: 180%; Ki [30]: 510 nM; inhibition of growth at 1 µM [32]: 54%; inhibition of growth at 100 µM [16]: 161%; inhibition of growth at 100 µM [26]: 40%; inhibition of growth at 100 µM [27]: 76%; inhibition of growth at 100 µM [31]: 105%; inhibition of growth at 100 µM [28]: 181%
C#CCN(Cc1nc2cc(C(F)(F)F)ccc2nc1-c1ccccc1)c1ccc(F)cc1 | 120 | 87 | 54 | 94 | 104 | 93 | 106 | 123 | 77 | 108 | 86 | 97 | 94 | 93 | 89 | 90 | 90 | 94 | 129 | 6 | inhibition of growth at 100 µM [29]: 94%; inhibition of growth at 100 µM [4]: 110%; inhibition of growth at 100 µM [7]: 123%; Ki [30]: 2380 nM; inhibition of growth at 100 µM [16]: 124%; inhibition of growth at 100 µM [26]: 82%; inhibition of growth at 100 µM [27]: 82%; inhibition of growth at 100 µM [31]: 92%; inhibition of growth at 100 µM [28]: 85%

From ChEMBL document CHEMBL3120154, “2-[N-Alkyl(R-phenyl)-aminomethyl]-3-phenyl-7-trifluoromethylquinoxalines as anticancer agents inhibitors of folate enzymes” (Eur J Med Chem, 2014)
